≈ marks a conversion by molar mass, not a printed value.
Legend:
[1] = Cytotoxicity against mouse J774 cells assessed as cell viability at 30 uM after 24 hrs by MTT assay relative to control; format: toxicity, cell-based; conditions: J774 cells, read-out: Activity
Summary of the method: (§1)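 Murine J774 macrophages exposed 24 h to 10 or 30 μM compound, then 1 h with 0.2 mg/mL MTT; reaction stopped with DMSO, OD read at 570 nm as metabolic-activity viability. Number of independent experiments given per value.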

[2] = test system: Klebsiella pneumoniae; assay: Antibacterial activity against Klebsiella pneumoniae ATCC 700603 by microdilution method; format: functional
Summary of the method: (§2)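 Strains grown overnight at 37 °C on trypticase soy agar; MIC by broth microdilution from fresh culture in cation-adjusted Mueller–Hinton broth, starting inoculum 10^6 cells, following CLSI recommendations.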

[3] = test system: Pseudomonas aeruginosa; assay: Antibacterial activity against MexXY expressing Pseudomonas aeruginosa PA22 by microdilution method; format: functional; summary of the method: as §2
[4] = test system: Staphylococcus aureus; assay: Antibacterial activity against healthcare-acquired methicillin-resistant Staphylococcus aureus ATCC 33592 by microdilution method; format: functional
Summary of the method: (§3)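 Broth microdilution per CLSI in cation-adjusted Mueller–Hinton broth. Strains were grown overnight at 37 °C on trypticase soy agar, and a fresh culture was used. Starting inoculum was 10^6 cells.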

[5] = Cytotoxicity against mouse J774 cells assessed as cell viability at 10 uM after 24 hrs by MTT assay relative to control; format: toxicity, cell-based; conditions: J774 cells, read-out: Activity; summary of the method: as §1
[6] = test system: Staphylococcus aureus; assay: Antibacterial activity against Staphylococcus aureus ATCC 25923 by microdilution method; format: functional; summary of the method: as §3
[7] = test system: Acinetobacter lwoffii; assay: Antibacterial activity against APH3'-VIA expressing Acinetobacter lwoffii AI.88-483 by microdilution method; format: functional; summary of the method: as §2
[8] = test system: Acinetobacter lwoffii; assay: Antibacterial activity against Acinetobacter lwoffii ATCC 17925 by microdilution method; format: functional; summary of the method: as §2
[9] = test system: Escherichia coli; assay: Antibacterial activity against ANT2''-IA expressing Escherichia coli L8058.1 by microdilution method; format: functional; summary of the method: as §2
[10] = test system: Escherichia coli; assay: Antibacterial activity against AAC6'-IB expressing Escherichia coli PAZ505H8101 by microdilution method; format: functional; summary of the method: as §2
[11] = test system: Pseudomonas aeruginosa; assay: Antibacterial activity against AAC6'-2A expressing Pseudomonas aeruginosa F03 by microdilution method; format: functional; summary of the method: as §2
[12] = test system: Pseudomonas aeruginosa; assay: Antibacterial activity against Pseudomonas aeruginosa ATCC 27853 by microdilution method; format: functional; summary of the method: as §2
[13] = test system: Pseudomonas aeruginosa; assay: Antibacterial activity against triABC deficient Pseudomonas aeruginosa PA406 by microdilution method; format: functional; summary of the method: as §2
[14] = test system: Staphylococcus aureus; assay: Antibacterial activity against NorA expressing Staphylococcus aureus 1 by microdilution method
[15] = test system: Escherichia coli; assay: microbe, parasite or virus in culture; conditions: ATCC 25922

| Molecule | viability at 24 h, 30 µM [1] [%] | MIC [2] [µg/mL] | MIC [3] [µg/mL] | MIC [4] [µg/mL] | viability at 24 h, 10 µM [5] [%] | MIC [6] [µg/mL] | MIC [7] [µg/mL] | MIC [8] [µg/mL] | MIC [9] [µg/mL] | MIC [10] [µg/mL] | MIC [11] [µg/mL] | MIC [12] [µg/mL] | MIC [13] [µg/mL] | MIC [14] [µg/mL] | MIC [15] [µg/mL] |
| --- | --- | --- | --- | --- | --- | --- | --- | --- | --- | --- | --- | --- | --- | --- | --- |
| CCCCCCCCCO[C@@H]1[C@@H](N)[C@@H](OCC(O)CO)O[C@H](CN)[C@H]1OCCCCCCCCC (mixture of isomers) | 8.8 | 64 | 64 | 2 | 89.7 | 2 | 8 | 1 | 8 | 16 | 64 | 64 | 64 | 2 | 8 |
| CCCCCCCCCO[C@@H]1[C@@H](N)[C@@H](OCC(O)CNCCO)O[C@H](CN)[C@H]1OCCCCCCCCC (mixture of isomers) | 10.1 | 8 | 8 | 1 to 2 | 99.1 | 4 | 4 to 8 | 2 | 4 to 8 | 8 | 8 | 8 | 8 | 1 to 2 | 4 to 8 |
| CCCCCCCCCO[C@@H]1[C@@H](N)[C@@H](OC[C@@H](O)CN)O[C@H](CN)[C@H]1OCCCCCCCCC | 7.2 | 8 (≈ 15.9 µM) | 8 (≈ 15.9 µM) | 2 (≈ 3.97 µM) | 85.1 | 2 (≈ 3.97 µM) | 4 (≈ 7.94 µM) | 2 (≈ 3.97 µM) | 4 to 8 (≈ 7.94 to 15.9 µM) | 4 (≈ 7.94 µM) | 8 (≈ 15.9 µM) | 4 to 8 (≈ 7.94 to 15.9 µM) | 4 to 8 (≈ 7.94 to 15.9 µM) | 1 (≈ 1.99 µM) | 4 (≈ 7.94 µM) |
| CCCCCCCCCO[C@@H]1[C@@H](N)[C@@H](OCC(O)CNCCN)O[C@H](CN)[C@H]1OCCCCCCCCC (mixture of isomers) | 53 | 8 to 16 | 4 to 8 | 2 | 87.5 | 2 | 16 to 32 | 2 | 4 to 8 | 4 to 8 | 4 to 8 | 8 | 8 | 2 | 8 |
| CCCCCCCCCO[C@@H]1[C@@H](N)[C@@H](OC[C@H](O)CN=[N+]=[N-])O[C@H](CN)[C@H]1OCCCCCCCCC | 5.9 | > 128 | 128 (≈ 242 µM) | 2 (≈ 3.78 µM) | 62.2 | 2 (≈ 3.78 µM) | > 128 | 4 (≈ 7.55 µM) | > 128 | > 128 | > 128 | > 128 | > 128 | 2 (≈ 3.78 µM) | 32 (≈ 60.4 µM) |
| GENTAMICIN | – | 4 to 8 | 4 | 1 | – | 0.25 to 0.5 | 2 | < 0.25 | 64 | 1 | > 128 | 1 | < 0.25 | – | – |
| C=CCO[C@H]1O[C@H](CN)[C@@H](OCc2ccc3ccccc3c2)[C@H](OCc2ccc3ccccc3c2)[C@H]1N | 28.3 | > 128 | > 128 | 8 (≈ 16 µM) | 86.9 | 8 (≈ 16 µM) | 64 (≈ 128 µM) | 8 (≈ 16 µM) | 128 (≈ 257 µM) | 64 (≈ 128 µM) | > 128 | > 128 | 32 (≈ 64.2 µM) | 8 (≈ 16 µM) | 64 (≈ 128 µM) |
| NC[C@H]1O[C@H](O[C@H]2[C@H](O)[C@@H](O[C@H]3O[C@H](CO)[C@@H](O)[C@H](N)[C@H]3O)[C@H](N)C[C@@H]2N)[C@H](N)C[C@@H]1O [TOBRAMYCIN] | 83.2 | 4 to 8 (≈ 8.56 to 17.1 µM) | 0.5 (≈ 1.07 µM) | 64 (≈ 137 µM) | 99.7 | 0.25 (≈ 0.535 µM) | 0.5 to 1 (≈ 1.07 to 2.14 µM) | < 0.25 | 64 (≈ 137 µM) | 32 (≈ 68.4 µM) | 128 (≈ 274 µM) | < 0.25 | < 0.25 | 0.5 (≈ 1.07 µM) | 1 (≈ 2.14 µM) |
| C=CCO[C@H]1O[C@H](CN)[C@@H](OCCCc2ccc3ccccc3c2)[C@H](OCCCc2ccc3ccccc3c2)[C@H]1N | 7 | 128 (≈ 231 µM) | > 128 | 4 to 8 (≈ 7.21 to 14.4 µM) | 105 | 4 to 8 (≈ 7.21 to 14.4 µM) | 64 (≈ 115 µM) | 4 to 8 (≈ 7.21 to 14.4 µM) | 64 (≈ 115 µM) | 64 (≈ 115 µM) | > 128 | 128 (≈ 231 µM) | 32 (≈ 57.7 µM) | 4 (≈ 7.21 µM) | 32 to 64 (≈ 57.7 to 115 µM) |
| CCCCCCCCCO[C@@H]1[C@@H](N)[C@@H](OC[C@H](O)CN)O[C@H](CN)[C@H]1OCCCCCCCCC | 14.4 | 8 to 16 (≈ 15.9 to 31.8 µM) | 8 (≈ 15.9 µM) | 2 (≈ 3.97 µM) | 88 | 2 (≈ 3.97 µM) | 8 (≈ 15.9 µM) | 2 (≈ 3.97 µM) | 4 (≈ 7.94 µM) | 4 (≈ 7.94 µM) | 8 (≈ 15.9 µM) | 8 (≈ 15.9 µM) | 8 (≈ 15.9 µM) | 2 (≈ 3.97 µM) | 4 (≈ 7.94 µM) |
| NC[C@@H]1O[C@H](O[C@H]2[C@@H](O)[C@H](O[C@@H]3[C@@H](O)[C@H](N)C[C@H](N)[C@H]3O[C@H]3O[C@H](CN)[C@@H](O)[C@H](O)[C@H]3N)O[C@@H]2CO)[C@H](N)[C@@H](O)[C@@H]1O [FRAMYCETIN] | 69.8 | 4 to 8 (≈ 6.51 to 13 µM) | 32 to 64 (≈ 52.1 to 104 µM) | > 128 | 87.3 | 1 to 2 (≈ 1.63 to 3.25 µM) | 64 to 128 (≈ 104 to 208 µM) | < 0.25 | 1 (≈ 1.63 µM) | 4 (≈ 6.51 µM) | 128 (≈ 208 µM) | 64 (≈ 104 µM) | 2 (≈ 3.25 µM) | 0.5 (≈ 0.813 µM) | 2 (≈ 3.25 µM) |
| NC[C@H]1O[C@H](O[C@H]2[C@H](O)[C@@H](O)[C@H](N)C[C@@H]2N)[C@H](N)[C@@H](OCc2ccc3ccccc3c2)[C@@H]1OCc1ccc2ccccc2c1 | – | > 128 | 128 (≈ 212 µM) | 4 to 8 (≈ 6.64 to 13.3 µM) | 79.1 | 2 to 4 (≈ 3.32 to 6.64 µM) | > 128 | 4 (≈ 6.64 µM) | 16 to 32 (≈ 26.5 to 53.1 µM) | 8 to 16 (≈ 13.3 to 26.5 µM) | 128 (≈ 212 µM) | 16 (≈ 26.5 µM) | 2 to 4 (≈ 3.32 to 6.64 µM) | 2 to 4 (≈ 3.32 to 6.64 µM) | 16 to 32 (≈ 26.5 to 53.1 µM) |
| NC[C@H]1O[C@H](O[C@H]2[C@H](O)[C@@H](O)[C@H](N)C[C@@H]2N)[C@H](N)[C@@H](O)[C@@H]1O [NEAMINE] | 84.4 | 32 (≈ 99.3 µM) | > 128 | > 128 | 94.8 | 16 to 32 (≈ 49.6 to 99.3 µM) | > 128 | 0.5 (≈ 1.55 µM) | 32 (≈ 99.3 µM) | > 128 | > 128 | > 128 | 64 (≈ 199 µM) | 8 (≈ 24.8 µM) | 32 (≈ 99.3 µM) |
| CCCCCCCCCO[C@@H]1[C@@H](N)[C@@H](OCC(O)CNCCCO)O[C@H](CN)[C@H]1OCCCCCCCCC (mixture of isomers) | 13.7 | 8 to 16 | 8 | 1 to 2 | 89.9 | 2 | 8 | 1 | 4 | 4 | 8 | 8 | 8 | 1 to 2 | 4 to 8 |
